The values that follow come from PMC10733988 (ACS Omega, 2023).

Each structure is given as a SMILES string.

One data set in a line: BBB permeability assay. In kind it is in vitro ADME. The conditions noted are these: for prediction (BBB permeation) / Papp: PAMPA; for prediction (BBB permeation): class from Pe. The gist of the method:
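Passive BBB permeation is estimated with a non-cell PAMPA: a filter membrane (0.45 µm pore, 125 µm thick) soaked in n-dodecane sits between donor and acceptor wells. Test compound stocks (10 mM in DMSO, kept at 0 °C) are diluted in buffer to final 1, 0.1 and 0.01 mM, with DMSO below 1% (v/v). Pe is calculated from donor and receptor absorbance, filter area (0.45 cm²), compartment volumes and time.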

The next data set concerns the target T1, Recombinant human MAO-A (Homo sapiens, UniProt P21397).
T1 sequence (P21397 1-527): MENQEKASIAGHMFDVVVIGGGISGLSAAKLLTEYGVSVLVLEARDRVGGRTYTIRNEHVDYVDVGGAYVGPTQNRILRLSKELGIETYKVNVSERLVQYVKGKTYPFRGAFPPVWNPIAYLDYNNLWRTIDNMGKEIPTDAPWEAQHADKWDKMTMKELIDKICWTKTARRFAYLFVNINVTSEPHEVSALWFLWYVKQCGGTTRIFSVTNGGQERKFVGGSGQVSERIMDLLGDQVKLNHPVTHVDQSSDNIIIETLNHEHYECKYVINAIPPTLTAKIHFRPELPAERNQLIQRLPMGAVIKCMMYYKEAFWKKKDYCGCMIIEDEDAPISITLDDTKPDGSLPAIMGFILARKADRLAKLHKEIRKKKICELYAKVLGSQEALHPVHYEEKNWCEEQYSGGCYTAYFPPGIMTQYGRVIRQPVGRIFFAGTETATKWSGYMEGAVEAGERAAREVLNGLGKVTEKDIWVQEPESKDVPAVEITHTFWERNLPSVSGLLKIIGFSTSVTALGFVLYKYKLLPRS
The experiment in a line: MAO-A inhibition enzyme assay. It is filed as biochemical. The conditions noted are these: for remaining activity at 10 µM: read-out: residual activities at 10 μM (%) MAO-A.

For data set [1], the target named is T2, Recombinant human MAO-B (Homo sapiens, UniProt P27338).
T2 sequence (P27338 1-520): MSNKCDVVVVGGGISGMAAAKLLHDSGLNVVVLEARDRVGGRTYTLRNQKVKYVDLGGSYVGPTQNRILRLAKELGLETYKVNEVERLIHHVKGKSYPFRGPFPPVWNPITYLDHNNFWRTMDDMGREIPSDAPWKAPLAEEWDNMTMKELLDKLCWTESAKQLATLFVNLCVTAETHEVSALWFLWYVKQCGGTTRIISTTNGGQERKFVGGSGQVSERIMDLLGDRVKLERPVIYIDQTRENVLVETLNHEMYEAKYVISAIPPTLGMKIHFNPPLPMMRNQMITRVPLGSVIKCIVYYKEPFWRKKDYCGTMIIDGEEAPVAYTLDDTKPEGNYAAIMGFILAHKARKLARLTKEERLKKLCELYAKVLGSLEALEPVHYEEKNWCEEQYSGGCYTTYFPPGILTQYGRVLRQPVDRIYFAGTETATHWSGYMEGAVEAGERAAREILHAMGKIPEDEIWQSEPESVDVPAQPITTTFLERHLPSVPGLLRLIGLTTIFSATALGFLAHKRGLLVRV
The experiment in a line: MAO-B inhibition enzyme assay. It is filed as biochemical. The conditions noted are these: for SI (selectivity index): IC50 for MAO-A / IC50 for MAO-B; for remaining activity at 10 µM: read-out: residual activities at 10 μM (%) MAO-B.

Data set [2] deals with T2, Recombinant human MAO-B. Briefly: MAO-B enzyme kinetics. The conditions noted are these: for type of MAO-B inhibition: Lineweaver-Burk plot. In kind it is biochemical. The procedure, abridged: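 Recombinant human MAO-B in 50 mM sodium phosphate (pH 7.2), 25 °C, 30 min. Benzylamine was the substrate, tested at five concentrations, and product formation was followed continuously as absorbance change at 250 nm. Reactions were started by adding substrate to the enzyme mixture, with three inhibitor conditions per test compound. Inhibition type came from Lineweaver–Burk plots and Ki from secondary plots.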

Data set [3] has as its target T2, Recombinant human MAO-B. The experiment in a line: Reversibility of MAO-B inhibition by dialysis. The conditions noted are these: dialysis method. In kind it is biochemical.

`C#CCN(C)[C@H](C)Cc1ccccc1` [selegiline, reference compound]: the “Pe (cm/s)” value in the data set “BBB permeability assay” (PAMPA effective permeability) was found to be 5.69 ± 0.04 cm/s. Further, the “prediction (BBB permeation)” value in the data set “BBB permeability assay” was “CNS+ (Pe > 4.00 × 10^–6 cm/s: CNS+ (high permeation))”.
Turning to `O=C(NN=Cc1ccc(Cl)cc1)c1ccc(Br)cc1` [ACH8], at Recombinant human MAO-A, the IC50 came out at 20.2 ± 0.57 µM and the remaining activity at 10 µM worked out at 59.6 ± 3.12%. In addition, at Recombinant human MAO-B [1], the IC50 came to 0.2 ± 0.09 µM, the “SI (selectivity index)” value is recorded as 101.10 and the remaining activity at 10 µM turned out to be 18.3 ± 3.45%.
Consider `O=C(NN=Cc1ccc(F)cc1)c1ccc(Cl)cc1` [ACH6], for which, at Recombinant human MAO-A, the IC50 is over 40 µM and the remaining activity at 10 µM was determined as 117 ± 1.86%. At Recombinant human MAO-B [1], the IC50 was determined as 8 ± 0.037 µM, the “SI (selectivity index)” value is recorded as over 5.00 and the remaining activity at 10 µM came out at 46.4 ± 1.68%.
Turning to `O=C(NN=Cc1ccc(Br)cc1)c1ccc(F)cc1` [ACH13], at Recombinant human MAO-A, the IC50 amounted to 11.6 ± 0.07 µM and the remaining activity at 10 µM turned out to be 38.5 ± 5.44%. Moreover, at Recombinant human MAO-B [1], the IC50 amounted to 0.18 ± 0.01 µM, the “SI (selectivity index)” value turned out to be 64.44 and the remaining activity at 10 µM is -50.9%.
Regarding `O=C(NN=Cc1ccc(F)cc1)c1ccc(F)cc1` [ACH14], on Recombinant human MAO-A, the IC50 came to 19.6 ± 1.41 µM and the remaining activity at 10 µM stood at 63.8 ± 1.76%. On Recombinant human MAO-B [1], the IC50 came to 0.15 ± 0.02 µM, the “SI (selectivity index)” value was 130.47 and the remaining activity at 10 µM was -14.4%. On Recombinant human MAO-B [2], the Ki was found to be 0.1 ± 0.038 µM and the “type of MAO-B inhibition” value is “competitive MAO-B inhibitors”. Further, the “reversibility of MAO-B inhibition” value at Recombinant human MAO-B [3] was “reversible inhibitors of MAO-B”. Also, in the data set “BBB permeability assay”, the Papp was 4.98 ×10⁻⁶ cm/s and the “prediction (BBB permeation)” value is recorded as “CNS+ (Pe > 4.00 × 10^–6 cm/s: CNS+ (high permeation))”.
For `O=C(NN=Cc1ccc(Br)cc1)c1ccc(Br)cc1` [ACH9], at Recombinant human MAO-A, the IC50 was over 40 µM and the remaining activity at 10 µM stood at 101 ± 1.86%. Further, on Recombinant human MAO-B [1], the IC50 is over 40 µM and the remaining activity at 10 µM is 98.2%.
As for `O=C(NN=Cc1ccccc1)c1ccc(Cl)cc1` [ACH7], at Recombinant human MAO-A, the IC50 was over 40 µM and the remaining activity at 10 µM worked out at 127 ± 3.48%. Also, at Recombinant human MAO-B [1], the concentration for half-maximal inhibition (IC50) was determined as 12.8 ± 0.026 µM, the “SI (selectivity index)” value is listed as over 3.13 and the remaining activity at 10 µM came out at 43.5 ± 4.56%.
Regarding `O=C(NN=Cc1ccc(Cl)cc1)c1ccccc1` [ACH1], on Recombinant human MAO-A, the IC50 is over 40 µM and the remaining activity at 10 µM came to 96 ± 8.49%. In addition, at Recombinant human MAO-B [1], the IC50 was determined as 0.36 ± 0.04 µM and the remaining activity at 10 µM worked out at 10.7 ± 2.52%.
As for `O=C(NN=Cc1ccc(Cl)cc1)c1ccc(Cl)cc1` [ACH4], at Recombinant human MAO-A, the IC50 is over 40 µM and the remaining activity at 10 µM came out at 92.1 ± 1.86%. At Recombinant human MAO-B [1], the IC50 is 0.37 ± 0.006 µM, the “SI (selectivity index)” value is over 108.11 and the remaining activity at 10 µM was 20.2 ± 1.68%.
With `O=C(NN=Cc1ccc(Br)cc1)c1ccccc1` [ACH2], at Recombinant human MAO-A, the IC50 is over 40 µM and the remaining activity at 10 µM amounted to 131 ± 2.9%. Besides, at Recombinant human MAO-B [1], the IC50 came to 1.65 ± 0.21 µM and the remaining activity at 10 µM turned out to be 30.2 ± 0.95%.
`O=C(NN=Cc1ccc(F)cc1)c1ccc(Br)cc1` [ACH10]: at Recombinant human MAO-A, the IC50 turned out to be 23.4 ± 0.56 µM and the remaining activity at 10 µM came to 61.8 ± 6.24%. In addition, on Recombinant human MAO-B [1], the IC50 was 0.14 ± 0.011 µM, the “SI (selectivity index)” value is given as 167.29 and the remaining activity at 10 µM is 11.7 ± 1.42%. Further, on Recombinant human MAO-B [2], the Ki was determined as 0.097 ± 0.0021 µM and the “type of MAO-B inhibition” value is “competitive MAO-B inhibitors”. For the same molecule, the “reversibility of MAO-B inhibition” value at Recombinant human MAO-B [3] is given as “reversible inhibitors of MAO-B”. Also, in “BBB permeability assay”, the Papp amounted to 5.12 ×10⁻⁶ cm/s and the “prediction (BBB permeation)” value is recorded as “CNS+ (Pe > 4.00 × 10^–6 cm/s: CNS+ (high permeation))”.
Take `O=C(NN=Cc1ccc(Cl)cc1)c1ccc(F)cc1` [ACH12]: at Recombinant human MAO-A, the IC50 turned out to be 4.85 ± 0.83 µM and the remaining activity at 10 µM was determined as 37.6 ± 2.24%. Moreover, at Recombinant human MAO-B [1], the IC50 worked out at 5.6 ± 0.1 µM, the “SI (selectivity index)” value is reported as 0.87 and the remaining activity at 10 µM turned out to be 33.8%.
As for `O=C(NN=Cc1ccc(Br)cc1)c1ccc(Cl)cc1` [ACH5], on Recombinant human MAO-A, the IC50 is over 40 µM and the remaining activity at 10 µM is 70.6 ± 4.16%. For the same molecule, on Recombinant human MAO-B [1], the IC50 was found to be 1.54 ± 0.04 µM, the “SI (selectivity index)” value was over 25.97 and the remaining activity at 10 µM is 35.8 ± 1.88%.
Taken in the same sequence, the figures for `O=C(NN=Cc1ccccc1)c1ccc(Br)cc1` [ACH11] were over 40 µM, 102 ± 4.64%, 5.2 ± 0.056 µM, over 7.69 and 39 ± 5.61%.
For `O=C(NN=Cc1ccc(F)cc1)c1ccccc1` [ACH3], the IC50 is over 40 µM at Recombinant human MAO-A and 0.22 ± 0.02 µM on Recombinant human MAO-B [1]. Also, the remaining activity at 10 µM was found to be 109 ± 7.07% on Recombinant human MAO-A and 7.08 ± 1.25% on Recombinant human MAO-B [1].
